Reference: ChEMBL document CHEMBL1240452, “Synthesis and toxicity towards normal and cancer cell lines of benzimidazolequinones containing fused aromatic rings and 2-aromatic ring substituents” (Eur J Med Chem, 2010)

Columns and labels:
Assay type in all cases: functional, cell-based
[1] = Cytotoxicity against human GM00637 cells after 72 hrs by MTT assay; conditions: GM00637, 72 h
How it was run: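 Normal human skin fibroblasts GM00637, seeded at 10,000 cells/well and exposed aerobically for 72 h at 37 °C. MTT added for a final 3 h; formazan crystals dissolved in DMSO; absorbance 550 nm with 690 nm reference. Viability relative to DMSO-only control, from at least three independent experiments; IC50 estimated by nonlinear regression of dose-response data.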

[2] = test system: DU-145; test: Cytotoxicity against human DU145 cells after 72 hrs by MTT assay; conditions: DU-145, 72 h
How it was run: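 DU145 prostate cancer cells, grown in RPMI-1640 with 10% heat-inactivated FBS, penicillin-streptomycin and 2 mM L-glutamine, seeded at 2000 cells/well. Treated aerobically for 72 h at 37 °C, then incubated 3 h with MTT. Formazan dissolved in DMSO; A550 read against 690 nm reference. Viability as % of DMSO-only wells, mean of ≥3 independent experiments; IC50 from nonlinear regression of dose-response curves.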

[3] = test system: HeLa; test: Cytotoxicity against human HeLa cells after 72 hrs by MTT assay
How it was run: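 HeLa (CCL-2) cervical cancer cells, maintained in DMEM with 10% heat-inactivated FBS, penicillin-streptomycin, 2 mM L-glutamine and non-essential amino acids, plated at 1000 cells/well. Aerobic 72 h exposure at 37 °C, then 3 h MTT; formazan taken up in DMSO, read at 550/690 nm. Viability as % DMSO-only value, ≥3 independent experiments; IC50 by nonlinear regression.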

## CCn1c(-c2cccnc2)nc2c1C(=O)C=CC2=O
[1]
  IC50: 480 nM
[2]
  IC50: 1270 nM
[3]
  IC50: 1500 nM

## CC1Cn2c(nc3c2C(=O)C=CC3=O)-c2ccccc21 (stereo not drawn)
[1]
  IC50: 1650 nM
[2]
  IC50: 1090 nM
[3]
  IC50: 1490 nM

## CO[C@@]12[C@H](COC(N)=O)C3=C(C(=O)C(C)=C(N)C3=O)N1C[C@@H]1N[C@@H]12 [MITOMYCIN]
[1]
  IC50: 460 nM
[2]
  IC50: 170 nM
[3]
  IC50: 270 nM

## CC1Cn2c(nc3ccccc32)-c2ccc3ccccc3c21 (stereo not drawn)
[1]
  IC50: > 10000 nM
[3]
  IC50: > 10000 nM

## CC1Cn2c(nc3c2C(=O)C=CC3=O)-c2ccc3ccccc3c21 (stereo not drawn)
[1]
  IC50: 2440 nM
[2]
  IC50: 780 nM
[3]
  IC50: 1170 nM

## CC1Cn2c(nc3c2C(=O)C=CC3=O)-c2cccnc21 (stereo not drawn)
[1]
  IC50: 740 nM
[2]
  IC50: 700 nM
[3]
  IC50: 1510 nM

## CCn1c(-c2ccccc2)nc2c1C(=O)C=CC2=O
[1]
  IC50: 150 nM
[2]
  IC50: 70 nM
[3]
  IC50: 180 nM

## CCn1c(-c2ccc3ccccc3c2)nc2c1C(=O)C=CC2=O
[1]
  IC50: 40 nM
[2]
  IC50: 60 nM
[3]
  IC50: 70 nM
